For experiment [1], the system named is Escherichia coli. Briefly: Compound was evaluated for the inhibition of growth of methotrexate resistant (MB1428) strain of Escherichia coli cells; d=values could not be determined due to solubility problems encountered with these congener. The class given is functional, organism-based. The method, boiled down:
(§1)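 E. coli cultures kept on nutrient agar slants. Inoculum from two serial 24 h, 37 °C transfers in glucose-salts medium with 0.6% vitamin-free acid-hydrolyzed casein, washed twice, then diluted to about 15 cells/mL. Each 10 mL tube held basal medium, 25% glucose solution (1 mL) and inhibitor dissolved in water or 0.04 M HCl, diluted in sterile water. C = molar concentration giving 50% culture inhibition.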

Experiment [2] relates to Escherichia coli. Briefly: Inhibition of growth of methotrexate-sensitive (MB1417) strain of Escherichia coli cells. It is filed as functional. The method, boiled down:
as §1

Experiment [3] deals with Escherichia coli. The experiment is described as follows: Inhibition of growth of methotrexate sensitive (MB1417) strain of Escherichia coli cells. It is filed as functional. The method, boiled down:
as §1

For experiment [4], the system named is Escherichia coli. Briefly: Inhibition of growth of methotrexate resistant (MB1428) strain of Escherichia coli cells. It is filed as functional. The method, boiled down: as §1
In experiment [5] the target is T1, Dihydrofolate reductase type 1 (Escherichia coli) (UniProt P00382).
T1 sequence (whole entry): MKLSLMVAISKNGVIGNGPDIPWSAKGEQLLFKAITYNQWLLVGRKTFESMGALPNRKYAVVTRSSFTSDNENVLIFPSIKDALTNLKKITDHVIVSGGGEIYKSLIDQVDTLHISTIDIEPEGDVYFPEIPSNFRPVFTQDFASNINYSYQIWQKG

Experiment [6] deals with Escherichia coli. The experiment is described as follows: Inhibition of growth of methotrexate-resistant (MB1428) strain of Escherichia coli cells. It is filed as functional. The method, boiled down: as §1
Experiment [7] deals with Escherichia coli. The experiment is described as follows: Compound was evaluated for the inhibition of growth of methotrexate sensitive (MB1417) strain of Escherichia coli cells; d=values could not be determined due to solubility problems encountered with these congener. It is filed as functional, organism-based. The method, boiled down:
as §1

In experiment [8] the test system is Escherichia coli. The experiment is described as follows: The compound was evaluated for the inhibition of growth of methotrexate resistant (MB1428) strain of Escherichia coli cells; d=values could not be determined due to solubility problems encountered with these congener. It is filed as functional, organism-based.

“And” between values parts separate entries of the source, which are not always exact repeats. Identical values can stand only once.

Consider `CCCCCCCCOc1c(OC)cc(Cc2cnc(N)nc2N)cc1OC`, for which the “Log 1/C” value in the experiment with Escherichia coli [1] is “Not detected”; in the experiment on Escherichia coli [2], 5.18.
Turning to `CCc1cccc(OCc2cccc(N3C(N)=NC(N)=NC3(C)C)c2)c1`, the results for the “Log 1/C” value in the experiment with Escherichia coli [3] and with Escherichia coli [4] were 3.67 and 3.98, respectively. The Log 1/Ki app in experiment [5] is 5.95.
For the compound `CC(C)(C)c1cccc(OCc2cccc(N3C(N)=NC(N)=NC3(C)C)c2)c1`, the “Log 1/C” value in the experiment with Escherichia coli [3] is listed as 4.1; in the experiment with Escherichia coli [4], 4.19. Further, the Log 1/Ki app in experiment [5] was 6.06.
As to `CS(=O)(=O)Oc1cccc(Cc2cnc(N)nc2N)c1`, the entries for the “Log 1/C” value in the experiment with Escherichia coli [2] and with Escherichia coli [6] were 4.59 and 3.35, respectively.
As for `CC1(C)N=C(N)N=C(N)N1c1cccc(COc2cccc(NC(=N)S)c2)c1`, in experiment [5], the Log 1/Ki app was determined as 6.17.
For `CC1(C)N=C(N)N=C(N)N1c1cccc(COc2cccc(CO)c2)c1`, the “Log 1/C” value with Escherichia coli [3] is listed as 2.38; in the experiment with Escherichia coli [4] it was 2.51. The compound also registered a Log 1/Ki app in experiment [5] of 6.19.
On to `CCCCOc1ccc(Cc2cnc(N)nc2N)cc1`, for which the “Log 1/C” value came to 4.76 in the experiment on Escherichia coli [2] and 4.01 with Escherichia coli [6].
The corresponding values for `CC1(C)N=C(N)N=C(N)N1c1cccc(S(=O)(=O)F)c1` are 2.5 and 2.
For `COCc1cccc(Cc2cnc(N)nc2N)c1` the same measures were 4.68 and 2.98.
On to `CC1(C)N=C(N)N=C(N)N1c1cccc(COc2cccc(C#N)c2)c1`, for which the “Log 1/C” value came out at 2.74 in the experiment on Escherichia coli [3] and 3.02 in the experiment with Escherichia coli [4]. Further, in experiment [5], the Log 1/Ki app stood at 6.05.
For the compound `CCCCOc1cccc(N2C(N)=NC(N)=NC2(C)C)c1`, the “Log 1/C” value in the experiment on Escherichia coli [3] worked out at 3.29; in the experiment with Escherichia coli [4], 3.49.
For the compound `Nc1ncc(Cc2ccccc2)c(N)n1`, the “Log 1/C” value in the experiment with Escherichia coli [2] came to 4.28; in the experiment on Escherichia coli [6], 2.92.
With `COc1cc(Cc2cnc(N)nc2N)cc(OC)c1`, the “Log 1/C” value in the experiment on Escherichia coli [2] is recorded as 6.08; with Escherichia coli [6], 4.55.
As for `CN(C)c1ccc(Cc2cnc(N)nc2N)cc1`, the “Log 1/C” value is 4.94 with Escherichia coli [2] and 3.46 in the experiment with Escherichia coli [6].
The corresponding values for `Nc1ncc(Cc2cccc(O)c2)c(N)n1` are 4.35 and 2.94.
For the compound `COc1cc(Cc2cnc(N)nc2N)cc(OC)c1OC` [TRIMETHOPRIM], the “Log 1/C” value is listed as 6.61 in the experiment on Escherichia coli [2] and 5.34 in the experiment with Escherichia coli [6].
For `CCc1nc(N)nc(N)c1-c1ccc(Cl)cc1` [PYRIMETHAMINE] the same measures were 4.21 and 3.56.
Regarding `COc1cccc(OCc2cccc(N3C(N)=NC(N)=NC3(C)C)c2)c1`, the “Log 1/C” value in the experiment with Escherichia coli [3] amounted to 3.21; in the experiment on Escherichia coli [4] it was 3.26. The same compound had a Log 1/Ki app in experiment [5] of 6.02.
Consider `CC1(C)N=C(N)N=C(N)N1c1cccc(OCC23CC4CC(CC(C4)C2)C3)c1`, for which the “Log 1/C” value was determined as 4.49 with Escherichia coli [3] and 4.63 with Escherichia coli [4].
As for `COCCOc1c(OC)cc(Cc2cnc(N)nc2N)cc1OC` [TETROXOPRIM], the “Log 1/C” value in the experiment on Escherichia coli [2] is 5.83; with Escherichia coli [6], 4.72.
In the case of `CCCCCCCCOc1cccc(Cc2cnc(N)nc2N)c1`, the “Log 1/C” value in the experiment with Escherichia coli [7] was “Not detected”; in the experiment with Escherichia coli [6], 4.41.
For `COc1ccc(Cc2cnc(N)nc2N)cc1`, the “Log 1/C” value in the experiment with Escherichia coli [2] was 5.24 and 4.77; in the experiment with Escherichia coli [6] it was 3.46 and 3.7.
In experiment [5], `CCOCc1cccc(N2C(N)=NC(N)=NC2(C)C)c1` returned a Log 1/Ki app of 5.92.
Turning to `COCCOc1cccc(Cc2cnc(N)nc2N)c1`, the “Log 1/C” value in the experiment on Escherichia coli [2] worked out at 4.33; with Escherichia coli [6] it was 2.92.
`CCCCCCCCCCCCCCOc1cccc(N2C(N)=NC(N)=NC2(C)C)c1` gave a Log 1/Ki app in experiment [5] of 5.85.
Regarding `COCCOc1ccc(Cc2cnc(N)nc2N)cc1`, the entries for the “Log 1/C” value in the experiment with Escherichia coli [2] and in the experiment on Escherichia coli [6] were 4.61 and 3.11, respectively.
For `CC(=O)Nc1ccc(Cc2cnc(N)nc2N)cc1` the same measures were 4.08 and 3.03.
On to `CN(Cc1cnc2nc(N)nc(N)c2n1)c1ccc(C(=O)N[C@@H](CCC(=O)O)C(=O)O)cc1` [METHOTREXATE], for which the “Log 1/C” value in the experiment with Escherichia coli [2] came out at 3.76; in the experiment with Escherichia coli [6], 2.7.
The corresponding values for `Cc1cccc(Cc2cnc(N)nc2N)c1` are 4.91 and 3.29.
On to `Nc1ncc(Cc2cccc(Cl)c2)c(N)n1`, for which the “Log 1/C” value in the experiment with Escherichia coli [2] is recorded as 4.92; in the experiment on Escherichia coli [6] it was 3.46.
The corresponding values for `CC1(C)N=C(N)N=C(N)N1c1cccc(OCCOc2cccc(C(F)(F)F)c2)c1` are 4.01 and 4.14.
For `Cc1nc(N)nc(N)c1-c1ccc(Cl)c(Cl)c1` [METOPRINE] the same measures were 4.24 and 4.35.
For `COc1ccc(OC)c(Cc2cnc3nc(N)nc(N)c3c2C)c1` [PIRITREXIM] the same measures were 5.95 and 4.56.
Regarding `Cc1cccc(OCc2cccc(N3C(N)=NC(N)=NC3(C)C)c2)c1`, the “Log 1/C” value stood at 3.27 in the experiment on Escherichia coli [3] and 3.41 in the experiment with Escherichia coli [4]. Further, the Log 1/Ki app in experiment [5] was determined as 6.27.
On to `CCOc1cc(Cc2cnc(N)nc2N)ccc1OCc1ccccc1`, for which the “Log 1/C” value is “Not detected” in the experiment on Escherichia coli [8] and 5.04 in the experiment with Escherichia coli [2].
`COc1cc(Cc2cnc(N)nc2N)cc(OC)c1SC` [METIOPRIM]: the results for the “Log 1/C” value in the experiment on Escherichia coli [2] and in the experiment on Escherichia coli [6] were 6.97 and 5.66, respectively.
As to `CC1(C)N=C(N)N=C(N)N1c1cccc(CSc2ccccc2)c1`, the “Log 1/C” value in the experiment on Escherichia coli [3] is listed as 3.39; in the experiment with Escherichia coli [4] it was 3.52.
`CCCCCCCCCCCCOc1cccc(N2C(N)=NC(N)=NC2(C)C)c1` had a Log 1/Ki app in experiment [5] of 5.88.
As to `C=C(C)c1c(OC)cc(Cc2cnc(N)nc2N)cc1OC`, the “Log 1/C” value was 6.63 in the experiment on Escherichia coli [2] and 5.66 in the experiment with Escherichia coli [6].
As for `CCCCCCCCOc1cc(Cc2cnc(N)nc2N)ccc1OC`, the “Log 1/C” value is “Not detected” in the experiment with Escherichia coli [1] and 4.91 in the experiment on Escherichia coli [2].
As for `CCCCCCCCCCCOc1cccc(N2C(N)=NC(N)=NC2(C)C)c1`, the “Log 1/C” value with Escherichia coli [3] and in the experiment on Escherichia coli [4] was 5.5 each time. Moreover, the Log 1/Ki app in experiment [5] came out at 6.19.
In experiment [5], `CC1(C)N=C(N)N=C(N)N1c1cccc(COc2cccc(NC(N)=O)c2)c1` returned a Log 1/Ki app of 5.91.
Consider `Nc1ncc(Cc2ccc([N+](=O)[O-])cc2)c(N)n1`, for which the figures for the “Log 1/C” value in the experiment with Escherichia coli [2] and in the experiment with Escherichia coli [6] were 4.53 and 3.43, respectively.
For the compound `CCCCCCCOc1cccc(Cc2cnc(N)nc2N)c1`, the “Log 1/C” value amounted to 4.88 in the experiment on Escherichia coli [2] and 4.84 with Escherichia coli [6].
For `COc1cc(Cc2cnc(N)nc2N)cc(OC)c1Br` [BRODIMOPRIM] the same measures were 6.67 and 5.69.
The corresponding values for `CC1(C)N=C(N)N=C(N)N1c1ccc(Cl)cc1` [CYCLOGUANIL] are 2.47 and 2.5.
The corresponding values for `CCCCCCOc1cccc(Cc2cnc(N)nc2N)c1` are 4.81 and 4.53.
`Cc1cccc(SCc2cccc(N3C(N)=NC(N)=NC3(C)C)c2)c1`: the entries for the “Log 1/C” value in the experiment on Escherichia coli [3] and in the experiment on Escherichia coli [4] were 3.87 and 3.76, respectively. Also, in experiment [5], the Log 1/Ki app was 6.57.
Take `COc1ccc(Cc2cnc(N)nc2N)cc1OC` [DIAVERIDINE]: the “Log 1/C” value in the experiment with Escherichia coli [2] amounted to 6.08; with Escherichia coli [6], 4.46.
For `Nc1ncc(Cc2ccc(Br)cc2)c(N)n1` the same measures were 5.12 and 3.69.
As for `CC1(C)N=C(N)N=C(N)N1c1cccc(OCc2ccc(Cl)c(Cl)c2)c1`, the “Log 1/C” value in the experiment with Escherichia coli [3] turned out to be 4.13; in the experiment on Escherichia coli [4], 4.01. The Log 1/Ki app in experiment [5] was found to be 6.15.
For the compound `CCCCCCOc1ccc(Cc2cnc(N)nc2N)cc1`, the entries for the “Log 1/C” value in the experiment with Escherichia coli [2] and in the experiment on Escherichia coli [6] were 4.79 and 4.55, respectively.
`CC1(C)N=C(N)N=C(N)N1c1cccc(COc2cccc(Cl)c2)c1` yielded a Log 1/Ki app in experiment [5] of 6.01.
